EBNA-1 inh – blocks EBNA-1 binding to DNA; EBNA-1 DNA binding, fluorescence polarization; inhibition, % at 14.8 µM; 0.34% of 300,000 active; AID 1950; in the data active means inhibition above about 28%
ZTA DNA inh – blocks Epstein-Barr virus ZTA, an EBNA-1 counter-screen; P03206; ZTA-DNA binding, fluorescence polarization; inhibition, % at 11 µM; 0.15% of 320,000 active; AID 2234; in the data active means inhibition above about 33%
HCV core dimer – HCV core protein dimerization inhibition; inhibition, % at 5 µM; TR-FRET GST/Flag-core106 dimerization, 1536-well; 0.33% of 300,000 active;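 active means inhibition above the mean of all tested compounds plus 3 SD, set per screening campaign, cut at about 45% in these data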
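Assay system: tagged HCV core106 pair (GST and Flag); medium: KF-containing HEPES buffer, pH 7.45, DTT, CHAPS, BSA; also added: Eu donor and XL665 acceptor anti-tag antibodies; dosing: 5 µM single dose; timing: compound-protein-antibody incubation 4 h at 22.5 °C; signal: TR-FRET 671 and 617 nm emission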
NS3 helicase inh – HCV NS3 helicase inhibition | inhibition, % at 10.9 µM | 0.56% of 290,000 active | NS3 helicase DNA unwinding, Cy5 molecular beacon fluorescence;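 active means inhibition above the mean of all tested compounds plus 3 SD, set per campaign, cut at about 35% in these data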;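 further: 0% = DMSO wells and 100% = thioflavine S control wells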
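Material: hepatitis C virus NS3 helicase domain fragment enzyme; measured by: Cy5 fluorescence, 0 and 60 min reads; control set: DMSO and thioflavine S; incubation: 60 min unwinding reaction at 25 °C after ATP addition; read-out basis: % inhibition from 60/0 min fluorescence ratio, DMSO 0%, thioflavine S 100%; repeats: singlicate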
PfM18AAP inh-1 – blocks P. falciparum M18 aspartyl aminopeptidase | inhibition, % at 7.35 µM | recombinant PfM18AAP, H-Glu-NHMec fluorogenic cleavage | 1.2% of 290,000 active;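 active means inhibition above the campaign mean inhibition over all tested compounds plus 3 SD, cut at about 28% in these data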;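 further: 0% = plate median of test compound wells and 100% = 2 mM ZnCl2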
ALR inh – blocks human ALR sulfhydryl oxidase activity; 3.8% of 290,000 active; inhibition, % (concentration not given with the values); purified ALR, DTT oxidation, H2O2 HRP-luminol luminescence;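 active means mean replicate inhibition above about 79%, with every replicate also reaching it, limit read from the data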
Target sequence (P55789 whole entry, looked up): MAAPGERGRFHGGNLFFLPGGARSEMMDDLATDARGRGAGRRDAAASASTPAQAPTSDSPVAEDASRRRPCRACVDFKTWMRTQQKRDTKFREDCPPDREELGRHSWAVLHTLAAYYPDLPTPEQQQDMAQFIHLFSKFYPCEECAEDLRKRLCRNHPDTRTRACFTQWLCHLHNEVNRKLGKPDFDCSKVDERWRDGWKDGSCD
PfM18AAP inh-2 – PfM18AAP inhibition, confirmation; shares compounds with PfM18AAP inh-1; recombinant PfM18AAP, H-Glu-NHMec fluorogenic cleavage; inhibition, % at 7.35 µM; 28% of 2,400 active;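 active means mean inhibition over replicate wells above the hit cutoff set for the earlier primary screen, cut at about 29% in these data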;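 further: 0% = median of test compound wells and 100% = 2 mM ZnCl2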
CTSL1 confirm – Cathepsin L (human) inhibition, confirmation | shares compounds with PfM18AAP inh-1 | purified cathepsin L1, Z-Leu-Arg-MCA fluorescence | inhibition, % at 5.96 µM | 2,400 tested, under 10 active;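 active means average inhibition across replicates above the hit cutoff set in the earlier primary screen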;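 further: 0% = median of test compound wells and 100% = Z-Phe-Ala-diazomethylketone 1 µM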
Target sequence (P07711 whole entry, looked up): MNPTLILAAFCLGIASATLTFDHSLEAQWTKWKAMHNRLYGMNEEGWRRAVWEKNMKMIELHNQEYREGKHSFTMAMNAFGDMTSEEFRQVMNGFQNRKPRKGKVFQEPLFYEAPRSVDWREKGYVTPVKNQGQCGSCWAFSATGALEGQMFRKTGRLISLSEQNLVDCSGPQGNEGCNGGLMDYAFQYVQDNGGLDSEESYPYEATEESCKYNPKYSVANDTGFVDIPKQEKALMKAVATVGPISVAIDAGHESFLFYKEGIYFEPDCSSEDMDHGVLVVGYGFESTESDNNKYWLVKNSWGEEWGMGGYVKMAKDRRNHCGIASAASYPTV
Starred values were filed as active, the others as inactive; / = no result shown. This is a sample that favours compounds with a hit; in the whole collection about 5.2% have one here.

SMILES | EBNA-1 inh | ZTA DNA inh | HCV core dimer | NS3 helicase inh | PfM18AAP inh-1 | ALR inh | PfM18AAP inh-2 | CTSL1 confirm
COCCn1c(Cc2cccn2C)nnc1SCC(=O)NCc1ccc2c(c1)OCO2 | 0.3 | -13.2 | -16.5 | 8.7 | 35.1* | 15.7 | -40.2 | 1.6
C=CCc1c(C)nc(SCC(N)=O)[nH]c1=O | 11.6 | 13.1 | 1.8 | -12.2 | -2.3 | -3.1 | / | /
CC1(C)Cc2c(c(N3CCOCC3)nc3sc(C(=O)Nc4ccccc4)c(N)c23)CO1 | -2.0 | 0.5 | -1.3 | -13.1 | 37.3* | 3.2 | -45.5 | 0.8
Cc1cc(NS(=O)(=O)c2ccc(Nc3nc(-c4ccc(O)cc4)cs3)cc2)no1 | -8.9 | 0.2 | -17.0 | 12.2 | 43.0* | 100.3* | 18.0 | -3.7
O=C(O[C@@H]1OC2COC(=O)c3cc(O)c(O)c(O)c3-c3c(cc(O)c(O)c3O)C(=O)O[C@@H]([C@H]1O)[C@@H]2O)c1cc(O)c(O)c(O)c1 | 4.0 | -19.2 | -33.2 | 25.3 | 62.5* | 99.4* | 45.0* | -1.5
COc1ccccc1N(CC(=O)Nc1cc(S(=O)(=O)N(C)C)ccc1C)S(=O)(=O)c1cccs1 | / | / | / | / | / | -0.2 | / | /
CC(=O)N/C(=C/c1ccc([N+](=O)[O-])cc1)C(=O)O | -2.3 | 5.6 | -4.0 | -0.9 | 32.0* | -3.7 | -37.2 | -3.0
Cc1nnc(N/N=C/c2ccc(Br)cc2)n1N | -9.3 | -5.8 | -3.1 | -3.6 | 48.0* | -58.0 | -36.8 | -5.5
O=C(CSc1nnc(-c2ccccc2Br)o1)Nc1nncs1 | 0.8 | -13.7 | 2.2 | -2.6 | 43.8* | -7.6 | -2.3 | -3.6
O=C(CSc1nnc(SCc2ccc(Cl)cc2)s1)N/N=C/c1ccc(Cl)cc1Cl | 5.2 | -7.2 | 11.0 | 8.8 | -5.9 | 1.4 | / | /
CCCCN=Cc1c(C)[nH]n(-c2ccccc2)c1=S | 5.5 | 2.5 | -4.3 | 0.8 | 50.6* | 30.7 | -17.6 | 1.3
NS(=O)(=O)c1ccc(Nc2nc(-c3ccc(O)cc3O)cs2)cc1 | 8.0 | -1.1 | -14.9 | -9.3 | 41.4* | 98.8* | 38.5* | 3.1
Cc1ccc(C2NC(=O)c3c(sc(C)c3C)N2)c(O)c1 (centres undefined) | 6.7 | -2.6 | 2.6 | 0.4 | 34.5* | 92.4* | -24.1 | -0.7
CC(C)(C)c1cc(C(=O)N/N=C/c2ccc(-c3ccccc3[N+](=O)[O-])o2)n[nH]1 | 4.8 | 5.7 | 7.4 | 21.1 | 48.3* | -9.7 | -19.4 | 3.4
CC(=O)NCc1ccc(-c2csc(N)n2)s1 | -8.1 | -18.1 | -5.4 | 4.4 | 36.8* | -2.7 | -52.3 | -5.7
COc1cc(C(=O)Nn2cnnc2)ccc1OC(F)F | 2.6 | -5.9 | -3.8 | -0.4 | 45.0* | 1.4 | 23.9 | -2.0
Cc1occc1C(=O)NNC1=CC(=O)CC(C)(C)C1 | 6.6 | -0.9 | -6.4 | -0.1 | 54.6* | 89.2* | 30.2* | 4.1
CCOc1cccc2cc(C(=O)NCc3ccc(OC)cc3)c(=N)oc12 | -1.3 | -9.8 | 5.6 | -0.4 | 0.7 | -6.1 | / | /
CCOC(=O)c1ccc(CN2Cc3ccccc3C2=O)cc1 | 14.2 | 11.8 | 9.2 | 0.9 | -4.9 | / | / | /
N#Cc1c(-c2ccncc2)c2c([nH]c1=S)CCCC2 | -2.4 | 3.1 | 0.4 | 5.4 | 10.5 | / | / | /
CC(=O)C[C@H](O)CC(=O)[C@@H]1OC(=O)CCCCCCc2ccccc21 | / | 0.7 | / | / | / | -1.8 | / | /
Cc1ccc(N2C(=O)C3CC(c4ccccc4)=C4C5C=CC(C6C(=O)N(c7ccc(C)cc7)C(=O)C56)C4C3C2=O)cc1 (centres undefined) | 10.0 | 9.8 | 28.5 | 0.6 | 0.3 | -31.7 | / | /
N#Cc1cccc(NC(=O)CN2CCN(Cc3ccccc3)CC2)c1 | -1.9 | -10.0 | -4.4 | -2.1 | -4.2 | -40.1 | / | /
Cc1cccc(NC(=O)/C(C#N)=C/c2cccc([N+](=O)[O-])c2)n1 | 3.5 | -1.2 | -9.3 | -1.6 | 27.1 | 12.0 | / | /
COC(=O)c1cccc(NC(=O)/C=C/c2ccc([N+](=O)[O-])cc2)c1 | 3.8 | -9.6 | 0.5 | 5.1 | -2.2 | 0.4 | / | /
CC(C)(C)C(=O)/C=C/Nc1ccccc1O | 13.5 | 13.9 | 0.0 | 2.7 | 42.1* | 98.9* | 2.8 | -1.3

Compound activity (PubChem)
